Each structure is given as a SMILES string. The source made the active and inactive calls. No cut-off for these calls is given here.

One may read the Kd as the free concentration of one partner at which half of the binding sites on the other are occupied at equilibrium, for simple one-to-one binding. A low value points to a tighter complex.

Series [1] is described as follows: Binding affinity to biotinylated-r(CUG)12 RNA (unknown origin) assessed as disruption of r(CUG)12/His6-tagged MBNL1 complex at 50 uM incubated for 15 mins by TR-FRET assay. The gist of the method: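 TR-FRET disruption of a preformed r(CUG)12–MBNL1 complex, method as described previously; each compound screened at a single 50 µM concentration.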
Background: TR-FRET usually uses a lanthanide donor and a delayed reading to cut background.

Series [2] concerns C2C12. Put plainly: Binding affinity to r(CUG)800 RNA (unknown origin) expressed in mouse C2C12 cells assessed as increase in nucleocytoplasmic transport of mRNA at 12.5 to 50 uM measured after 20 to 24 hrs by luciferase reporter gene assay. In kind it is cell-based. An outline of the steps:
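Run in C2C12 cells expressing a luciferase-encoding mRNA carrying 800 CUG repeats in the 3′ UTR. Nucleocytoplasmic export is read as luciferase turnover of a pro-luminescent substrate. Compounds tested at 50, 25 and 12.5 µM.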

Series [3] relates to C2C12. The experiment in a line: Effect on luciferase expression in mouse C2C12 cells at 12.5 to 50 uM measured after 20 to 24 hrs by luminescence assay. Format: functional, cell-based. An outline of the steps:
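Counterscreen in the same C2C12 luciferase line without CUG repeats, used to flag compounds that enhance luciferase translation non-specifically. Compounds tested at 50, 25 and 12.5 µM.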

Series [4] concerns HeLa. Put plainly: Binding affinity to r(CUG)960 RNA (unknown origin) expressed in human HeLa cells co-expressing cTNT mini-gene assessed as reduction in deregulated cTNT exon5 alternative splicing at 100 uM measured after 20 to 24 hrs by RT-PCR analysis. In kind it is cell-based.
Series [5] in a line: Cytotoxicity against human HeLa cells expressing DM1 assessed as reduction in cell viability at 100 uM measured after 24 hrs by WST-1 assay. Format: toxicity, cell-based. A general note: Tetrazolium assays rely on reduction of a dye to a coloured formazan, in cell work by metabolically active cells.
In series [6] the test system is HeLa. Put plainly: Binding affinity to r(CUG)960 RNA (unknown origin) expressed in human HeLa cells co-expressing cTNT mini-gene assessed as reduction in deregulated cTNT exon5 alternative splicing at 10 uM measured after 20 to 24 hrs by RT-PCR analysis. Format: cell-based.
The test system of series [7] is HeLa. The experiment in a line: Increase in DMPK transcript level in human HeLa cells co-expressing DM1/DMPK and cTNT mini-gene at 100 uM measured after 20 to 24 hrs by RT-qPCR method. Format: functional, cell-based. Background: Quantitative PCR measures a nucleic acid by following its amplification.
Series [8] in a line: Binding affinity to r(CUG)2 RNA (unknown origin) measured after 5 mins by fluorescence analysis.
Series [9] is described as follows: Binding affinity to r(GC)20 RNA (unknown origin) measured after 5 mins by fluorescence analysis.
The nature of series [10]: Binding affinity to tRNA (unknown origin) measured after 30 mins by fluorescence analysis.
Series [11] can be described thus: Binding affinity to AT hairpin DNA (unknown origin) measured after 30 mins by fluorescence analysis.

For `O=C(Nc1ccc2c(c1)C(=O)N(c1ccccc1)C2=O)c1ccco1`, the Activity in [1] is above 20%. Further, the result in the series on C2C12 [2] and in the series with C2C12 [3] was Active.
For the compound `O=C(Nc1ccc2[nH]c(-c3ccc(F)cc3)nc2c1)c1ccncc1`, the Activity in [1] was above 20%; in series [5], “Non-Toxic”. Also, the result with C2C12 [2] and with HeLa [4] was Active.
Regarding `Cc1c(C(=O)Nc2ccccn2)sc2nc(-c3ccccc3)cn12`, the Activity in series [1] was above 20%. Further, the outcome with C2C12 [2] and with C2C12 [3] was Active.
Turning to `O=C(Nc1ccccn1)c1cccc(OCc2cscn2)c1`, the Activity in series [1] was above 20%; in series [5], “Non-Toxic”. Moreover, the result in the series with C2C12 [2], with HeLa [4], with HeLa [6] and with HeLa [7] was Active.
Turning to `Nc1ccc(-c2nc3ccc(-c4nc5ccc(N)cc5[nH]4)cc3[nH]2)cc1`, the Activity in series [1] is above 20%.
Take `O=C(Nc1ccc(-c2nc3ccccc3[nH]2)cc1)c1cccnc1`: in series [1], the Activity is above 20%. Further, the result with C2C12 [2] and with C2C12 [3] was Active.
Turning to `O=C(Nc1ccc(NC(=O)c2ccc(F)cc2)nc1)c1ccncc1`, the results for the Activity in series [1] and in series [5] were above 20% and “Non-Toxic”, respectively. Moreover, the outcome in the series on C2C12 [2], in the series on HeLa [4] and in the series on HeLa [6] was Active. Moreover, the Kd was 4.6 µM in series [8], above 30 µM in series [9], above 50 µM in series [10] and above 50 µM in series [11].
